Laboratory results published in ChEMBL document CHEMBL1759994, “The discovery and synthesis of potent zwitterionic inhibitors of renin” (Bioorg Med Chem Lett, 2011).
pIC50, pKi: −log10 of the molar value.

Experiments:
[1] = molecular target: Voltage-gated inwardly rectifying potassium channel KCNH2 (Homo sapiens, UniProt Q12809); experiment: Binding affinity to human ERG
[2] = molecular target: T1, Renin (Homo sapiens, UniProt P00797); experiment: Inhibition of human recombinant renin in human citreated-plasma
T1 sequence (P00797 whole entry): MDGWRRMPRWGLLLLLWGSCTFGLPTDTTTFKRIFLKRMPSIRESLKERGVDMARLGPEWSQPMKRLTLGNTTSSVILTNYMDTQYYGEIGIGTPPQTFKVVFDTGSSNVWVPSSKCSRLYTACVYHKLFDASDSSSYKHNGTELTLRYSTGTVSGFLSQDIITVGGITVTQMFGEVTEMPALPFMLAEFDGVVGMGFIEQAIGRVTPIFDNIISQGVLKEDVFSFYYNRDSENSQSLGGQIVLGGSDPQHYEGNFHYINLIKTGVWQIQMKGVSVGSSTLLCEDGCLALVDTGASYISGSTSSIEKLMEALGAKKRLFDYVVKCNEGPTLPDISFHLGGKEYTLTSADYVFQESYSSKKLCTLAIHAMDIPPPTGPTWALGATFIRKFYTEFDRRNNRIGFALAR

[3] = molecular target: T1, Renin; experiment: Inhibition of human recombinant renin in PBS buffer using tetradecapeptide at pH 7.4
[4] = molecular target: T2, Cytochrome P450 3A4 (Homo sapiens, UniProt P08684); experiment: Inhibition of human CYP3A4 in human liver microsomes assessed as formation of 6beta-hydroxy-testosterone using testosterone as substrate by high throughput mass spectrometry in absence of NADPH; format: ADME, Microsome
[5] = molecular target: T2, Cytochrome P450 3A4; experiment: Inhibition of human CYP3A4 in human liver microsomes assessed as formation of 6beta-hydroxy-testosterone using testosterone as substrate by high throughput mass spectrometry preincubated for 30 mins in presence of NADPH; format: ADME, Microsome
[6] = molecular target: CYP3A4 (Homo sapiens, UniProt P08684); experiment: Ratio of IC50 for human CYP3A4 in absence of NADPH to IC50 for human CYP3A4 preincubated for 30 mins in presence of NADPH; details: read-out: Ratio IC50
[7] = Oral bioavailability in Sprague-Dawley rat at 30 mg/kg in lyposin 2; format: ADME, organism-based; details: in vivo
[8] = AUC (0 to 24 hrs) in Sprague-Dawley rat at 30 mg/kg, po as 0.5% methocel suspension; format: ADME, organism-based; set-up: time < 24 hr, dose 30 mg/kg, route oral; details: plasma
[9] = Clearance in Sprague-Dawley rat at 30 mg/kg, po in 0.5% methocel and 3 to 5 mg/kg, iv in 60% PEG 200; details: in vivo
[10] = Oral bioavailability in Sprague-Dawley rat at 30 mg/kg in Ca salt in 0.5% methocel; format: ADME, organism-based; details: in vivo
[11] = AUC (0 to 24 hrs) in Sprague-Dawley rat at 30 mg/kg, po in Ca salt in 0.5% methocel; format: ADME, organism-based; set-up: time < 24 hr, dose 30 mg/kg, route oral; details: plasma
[12] = AUC (0 to 24 hrs) in Sprague-Dawley rat at 30 mg/kg, po in lyposin 2; format: ADME, organism-based; set-up: time < 24 hr, dose 30 mg/kg, route oral; details: plasma
[13] = Oral bioavailability in Sprague-Dawley rat at 30 mg/kg as 0.5% methocel suspension; format: ADME, organism-based; details: in vivo
[14] = Oral bioavailability in Sprague-Dawley rat at 30 mg/kg in Na salt in 0.5% methocel; format: ADME, organism-based; details: in vivo
[15] = AUC (0 to 24 hrs) in Sprague-Dawley rat at 30 mg/kg, po in Na salt in 0.5% methocel; format: ADME, organism-based; set-up: time < 24 hr, dose 30 mg/kg, route oral; details: plasma
[16] = AUC (0 to 24 hrs) in Sprague-Dawley rat at 30 mg/kg, po in peanut oil; format: ADME, organism-based; set-up: time < 24 hr, dose 30 mg/kg, route oral; details: plasma
[17] = AUC (0 to 24 hrs) in Sprague-Dawley rat at 30 mg/kg, po in 60% PEG 200; format: ADME, organism-based; set-up: time < 24 hr, dose 30 mg/kg, route oral; details: plasma
[18] = Oral bioavailability in Sprague-Dawley rat at 30 mg/kg in 60% PEG 200; format: ADME, organism-based; details: in vivo
[19] = AUC (0 to 24 hrs) in Sprague-Dawley rat at 30 mg/kg, po in 60% PEG 200 at PH 2.5; format: ADME, organism-based; set-up: time < 24 hr, dose 30 mg/kg, route oral; details: plasma
[20] = Oral bioavailability in Sprague-Dawley rat at 30 mg/kg in peanut oil; format: ADME, organism-based; details: in vivo
[21] = Bioavailability in Sprague-Dawley rat at 20 mg/kg, intra-duodenum in 5% dextrose; format: ADME, organism-based; details: in vivo
Method in brief: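 Rats were dosed directly into the duodenum at 20 mg/kg in 5% dextrose, 1 mL/kg. Bioavailability was calculated for the parent carboxylic acid.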

[22] = Oral bioavailability in Sprague-Dawley rat at 30 mg/kg in 60% PEG 200 at PH 2.5; format: ADME, organism-based; details: in vivo
[23] = test system: Liver; experiment: Metabolic stability in Sprague-Dawley rat liver S9 fraction assessed as conversion to (1R,2R)-2-((3-(((3R,4S)-N-cyclopropyl-4-(4-(2-(2,6-dichloro-4-methylphenoxy)ethoxy)phenyl)piperidine-3-carboxamido)methyl)-5-(3-methoxypropyl)phenoxy)methyl)cyclopropanecarboxylic acid after 20 mins; format: ADME, subcellular; details: s9, 20 min
Method in brief: (§1)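 Prodrugs were incubated for 20 min in rat or human whole blood, or in rat or human liver S9 fraction (n = 2). The read-out was % conversion to the parent carboxylic acid.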

[24] = test system: Blood; experiment: Metabolic stability in Sprague-Dawley rat whole blood assessed as conversion to (1R,2R)-2-((3-(((3R,4S)-N-cyclopropyl-4-(4-(2-(2,6-dichloro-4-methylphenoxy)ethoxy)phenyl)piperidine-3-carboxamido)methyl)-5-(3-methoxypropyl)phenoxy)methyl)cyclopropanecarboxylic acid after 20 mins; format: ADME, tissue-based; method in brief: as §1
[25] = test system: Blood; experiment: Metabolic stability in human whole blood assessed as conversion to (1R,2R)-2-((3-(((3R,4S)-N-cyclopropyl-4-(4-(2-(2,6-dichloro-4-methylphenoxy)ethoxy)phenyl)piperidine-3-carboxamido)methyl)-5-(3-methoxypropyl)phenoxy)methyl)cyclopropanecarboxylic acid after 20 mins; format: ADME, tissue-based; method in brief: as §1
[26] = test system: Liver; experiment: Metabolic stability in human liver S9 fraction assessed as conversion to (1R,2R)-2-((3-(((3R,4S)-N-cyclopropyl-4-(4-(2-(2,6-dichloro-4-methylphenoxy)ethoxy)phenyl)piperidine-3-carboxamido)methyl)-5-(3-methoxypropyl)phenoxy)methyl)cyclopropanecarboxylic acid after 20 mins; format: ADME, subcellular; details: s9, 20 min; method in brief: as §1

Chain of Voltage-gated inwardly rectifying potassium channel KCNH2 (Q12809 whole entry): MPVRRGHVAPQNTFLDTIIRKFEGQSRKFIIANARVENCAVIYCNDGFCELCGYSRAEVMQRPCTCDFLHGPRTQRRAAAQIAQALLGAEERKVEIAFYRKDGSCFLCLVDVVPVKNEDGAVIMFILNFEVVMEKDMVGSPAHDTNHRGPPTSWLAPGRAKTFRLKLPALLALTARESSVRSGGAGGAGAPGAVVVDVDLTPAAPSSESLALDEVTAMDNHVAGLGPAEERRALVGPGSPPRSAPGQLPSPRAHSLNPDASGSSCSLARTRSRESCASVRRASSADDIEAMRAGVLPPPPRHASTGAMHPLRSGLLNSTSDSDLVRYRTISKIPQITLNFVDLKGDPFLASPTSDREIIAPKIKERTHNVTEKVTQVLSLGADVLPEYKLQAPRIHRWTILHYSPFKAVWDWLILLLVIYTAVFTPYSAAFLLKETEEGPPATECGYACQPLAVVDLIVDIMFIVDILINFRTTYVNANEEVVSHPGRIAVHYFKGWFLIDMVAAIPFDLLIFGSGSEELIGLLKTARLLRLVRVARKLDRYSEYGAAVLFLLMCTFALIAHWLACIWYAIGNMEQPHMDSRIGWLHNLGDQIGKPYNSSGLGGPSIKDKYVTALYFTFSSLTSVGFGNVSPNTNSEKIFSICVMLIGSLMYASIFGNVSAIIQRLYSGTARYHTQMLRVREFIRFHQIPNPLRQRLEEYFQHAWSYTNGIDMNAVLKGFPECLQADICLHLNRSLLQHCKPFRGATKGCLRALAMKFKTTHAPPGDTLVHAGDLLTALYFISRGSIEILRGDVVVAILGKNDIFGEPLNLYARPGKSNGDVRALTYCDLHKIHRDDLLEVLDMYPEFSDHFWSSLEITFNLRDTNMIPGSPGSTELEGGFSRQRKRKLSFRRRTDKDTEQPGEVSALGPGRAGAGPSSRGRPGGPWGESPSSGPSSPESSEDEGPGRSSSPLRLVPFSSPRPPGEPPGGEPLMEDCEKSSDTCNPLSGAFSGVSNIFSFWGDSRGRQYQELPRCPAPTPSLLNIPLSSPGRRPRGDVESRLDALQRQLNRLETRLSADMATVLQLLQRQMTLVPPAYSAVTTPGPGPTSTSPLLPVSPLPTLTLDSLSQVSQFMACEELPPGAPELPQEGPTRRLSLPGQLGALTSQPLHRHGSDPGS
T2 sequence (P08684 whole entry): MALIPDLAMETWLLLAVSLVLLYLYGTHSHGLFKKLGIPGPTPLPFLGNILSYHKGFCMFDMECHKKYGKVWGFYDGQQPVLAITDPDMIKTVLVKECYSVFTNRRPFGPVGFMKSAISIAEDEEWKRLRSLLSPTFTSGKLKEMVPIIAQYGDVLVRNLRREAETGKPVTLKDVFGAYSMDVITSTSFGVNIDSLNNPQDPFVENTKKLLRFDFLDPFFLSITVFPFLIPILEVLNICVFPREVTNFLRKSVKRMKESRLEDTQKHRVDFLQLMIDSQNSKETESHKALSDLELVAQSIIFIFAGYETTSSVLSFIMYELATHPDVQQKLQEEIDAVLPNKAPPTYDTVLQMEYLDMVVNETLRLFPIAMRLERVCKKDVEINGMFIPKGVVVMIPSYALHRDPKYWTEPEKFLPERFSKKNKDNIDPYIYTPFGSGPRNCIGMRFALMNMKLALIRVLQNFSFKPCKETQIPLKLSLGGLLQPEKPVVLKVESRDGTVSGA
Chain of CYP3A4 (P08684 whole entry): as above

pIC50 [2]	pIC50 [3]	pIC50 [4]	pIC50 [5]	AUC(0-t) at 24 h [8] [µM·h]	Activity [23] [%]	Activity [24] [%]	Activity [25] [%]	Structure (SMILES)	pKi [1]	further results
7.96	10.55	4.71	5.85					COCCCc1cc(CN(C(=O)[C@H]2CNCC[C@@H]2c2ccc(OCCOc3c(Cl)cc(C)cc3Cl)cc2)C2CC2)cc(OCC2(CC#N)CC2)c1	7.22	IC50 shift [6]: 14.1
		4.67	5.62					COCCCc1cc(CN(C(=O)[C@H]2CNCC[C@@H]2c2ccc(OCCOc3c(Cl)cc(C)cc3Cl)cc2)C2CC2)cc(OCCOC)c1	7.10	
		4.64	5.85					COCCCc1cc(CN(C(=O)[C@H]2CNCC[C@@H]2c2ccc(OCCOc3c(Cl)cc(C)cc3Cl)cc2)C2CC2)cc(OCCN(C)C)c1	6.74	
8.54	10.55							COCCCc1cc(CN(C(=O)[C@H]2CNCC[C@@H]2c2ccc(OCCOc3c(Cl)cc(C)cc3Cl)cc2)C2CC2)cc(OCCCNS(C)(=O)=O)c1	7.10	
8.48	10.66	5.20	5.62					CCNC(=O)NCCCOc1cc(CCCOC)cc(CN(C(=O)[C@H]2CNCC[C@@H]2c2ccc(OCCOc3c(Cl)cc(C)cc3Cl)cc2)C2CC2)c1	6.82	IC50 shift [6]: 2.6
		< 4.30	5.25					COCCCc1cc(CN(C(=O)[C@H]2CNCC[C@@H]2c2ccc(OCCOc3c(Cl)cc(C)cc3Cl)cc2)C2CC2)cc(OCC(C)(C)O)c1	6.89	
8.96	10.57	< 4.30	< 4.30	0.1				COCCCc1cc(CN(C(=O)[C@H]2CNCC[C@@H]2c2ccc(OCCOc3c(Cl)cc(C)cc3Cl)cc2)C2CC2)cc(OC[C@H]2C[C@@H]2C(=O)O)c1	5.97	bioavailability [7]: 0%; clearance [9]: 60 mL/min/kg; bioavailability [10]: 0%; AUC(0-t) at 24 h [11]: 0.3 µM·h; AUC(0-t) at 24 h [12]: 0.03 µM·h; bioavailability [13]: 1%; bioavailability [14]: 1%; AUC(0-t) at 24 h [15]: 0.1 µM·h; AUC(0-t) at 24 h [16]: 0.1 µM·h; AUC(0-t) at 24 h [17]: 0.5 µM·h; bioavailability [18]: 4%; AUC(0-t) at 24 h [19]: 0.1 µM·h; bioavailability [20]: 1%; bioavailability [21]: 0%; bioavailability [22]: 1%
				3.5	66	100	1	COCCCc1cc(CN(C(=O)[C@H]2CNCC[C@@H]2c2ccc(OCCOc3c(Cl)cc(C)cc3Cl)cc2)C2CC2)cc(OC[C@H]2C[C@@H]2C(=O)OCC(=O)N(C)C)c1	6.70	
					81	100	38	CCOC(=O)OC(C)OC(=O)[C@H]1C[C@@H]1COc1cc(CCCOC)cc(CN(C(=O)[C@H]2CNCC[C@@H]2c2ccc(OCCOc3c(Cl)cc(C)cc3Cl)cc2)C2CC2)c1 (stereo not given in full)		Activity [26]: 90%
				0.2	83	100	56	COCCCc1cc(CN(C(=O)[C@H]2CNCC[C@@H]2c2ccc(OCCOc3c(Cl)cc(C)cc3Cl)cc2)C2CC2)cc(OC[C@H]2C[C@@H]2C(=O)OCOC(=O)C(C)(C)C)c1	7.40	Activity [26]: 95%
